ChEMBL document CHEMBL1143610, “Applying linear interaction energy method for rational design of noncompetitive allosteric inhibitors of the sarco- and endoplasmic reticulum calcium-ATPase” (J Med Chem, 2005)
pIC50: −log10 of the molar value.

Columns and labels:
[1] = target: T1, Sarcoplasmic/endoplasmic reticulum calcium ATPase 1 (Homo sapiens, UniProt O14983); assay: Inhibitory potency against sarco- endoplasmic reticulum calcium-ATPase in relative to thapsigargin
Target sequence in this assay (O14983 whole entry, looked up): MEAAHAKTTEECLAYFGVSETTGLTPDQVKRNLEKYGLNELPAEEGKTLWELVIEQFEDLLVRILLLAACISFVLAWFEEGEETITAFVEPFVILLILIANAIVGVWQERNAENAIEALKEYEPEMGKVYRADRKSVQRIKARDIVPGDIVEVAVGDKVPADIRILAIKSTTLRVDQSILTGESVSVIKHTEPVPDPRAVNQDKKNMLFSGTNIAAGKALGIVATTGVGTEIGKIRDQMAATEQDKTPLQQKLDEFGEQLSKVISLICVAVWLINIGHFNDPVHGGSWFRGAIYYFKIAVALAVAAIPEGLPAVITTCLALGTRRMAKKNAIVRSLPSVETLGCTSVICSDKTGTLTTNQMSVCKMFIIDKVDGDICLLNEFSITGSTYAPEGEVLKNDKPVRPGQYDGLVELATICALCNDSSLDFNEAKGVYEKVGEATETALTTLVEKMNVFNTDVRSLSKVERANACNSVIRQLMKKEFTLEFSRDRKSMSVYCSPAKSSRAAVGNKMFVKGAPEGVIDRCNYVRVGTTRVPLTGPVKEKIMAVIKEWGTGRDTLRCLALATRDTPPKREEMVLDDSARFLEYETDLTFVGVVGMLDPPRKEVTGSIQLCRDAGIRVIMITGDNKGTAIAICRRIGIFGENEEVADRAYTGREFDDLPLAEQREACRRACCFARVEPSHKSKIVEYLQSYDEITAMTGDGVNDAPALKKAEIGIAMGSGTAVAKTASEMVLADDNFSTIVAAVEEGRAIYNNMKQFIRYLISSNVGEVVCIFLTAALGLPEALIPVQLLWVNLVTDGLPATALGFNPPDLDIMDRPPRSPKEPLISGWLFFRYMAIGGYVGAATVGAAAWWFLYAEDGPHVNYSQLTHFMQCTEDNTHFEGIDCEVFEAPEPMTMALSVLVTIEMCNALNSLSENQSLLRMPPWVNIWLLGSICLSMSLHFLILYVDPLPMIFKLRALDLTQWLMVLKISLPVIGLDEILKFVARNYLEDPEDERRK

[2] = target: T1, Sarcoplasmic/endoplasmic reticulum calcium ATPase 1; assay: Inhibitory potency against sarco- endoplasmic reticulum calcium-ATPase in relative to thapsigargin (Experimental)
Target sequence in this assay (O14983 whole entry, looked up): as above

[3] = target: T1, Sarcoplasmic/endoplasmic reticulum calcium ATPase 1; assay: Inhibitory potency against sarco- endoplasmic reticulum calcium-ATPase in relative to thapsigargin by using SGB-LIE method
How it was run: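 SGB-LIE computation with a surface generalized Born continuum solvent. SERCA coordinates came from one TG-bound monomer of PDB 1IWO, truncated to the transmembrane domain, lumen and the near-membrane cytoplasmic part. Histidine protonation was set to favour H-bonds. Ligands were superimposed on bound TG, with O-8 side chains in the hydrophobic channel. Vacuum minimisation held protein atoms fixed except nonpolar H. LIE parameters were fitted to experimental data for 20 training analogues.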
Target sequence in this assay (O14983 whole entry, looked up): as above

[4] = target: T1, Sarcoplasmic/endoplasmic reticulum calcium ATPase 1; assay: Inhibitory activity against sarco- endoplasmic reticulum calcium-ATPase
Target sequence in this assay (O14983 whole entry): as the sequence (O14983 whole entry, looked up) above

SMILES	RIC50 [1]	further results
C/C=C(/C)C(=O)O[C@H]1C(C)=C2[C@H]([C@@H]1OC(=O)CCCCCCC)[C@@](C)(OC(C)=O)C[C@H](OC(=O)/C=C/c1ccc(N)cc1)[C@@]1(O)[C@H]2O[C@H](O)[C@@]1(C)O	0.59	–
C/C=C(/C)C(=O)O[C@H]1C(C)=C2[C@H]([C@@H]1OC(=O)CCCCCCC)[C@@](C)(OC(C)=O)C[C@H](OC(=O)CCCCCCCCCCCNC(=O)[C@@H](N)CO)[C@@]1(O)[C@H]2O[C@H](O)[C@@]1(C)O	1.25	–
C/C=C(/C)C(=O)O[C@H]1C(C)=C2[C@H]([C@@H]1O)[C@@](C)(O)C[C@H](OC(=O)CCC)[C@@]1(O)[C@H]2O[C@H]2OC(C)(C)O[C@]21C	0.0002	–
C/C=C(/C)C(=O)O[C@H]1C(C)=C2[C@H]([C@@H]1OC(=O)CCCCC)[C@@](C)(OC(C)=O)C[C@H](OC(=O)CCC)[C@@]1(O)[C@H]2O[C@H]2O[C@H](OCC)O[C@]21C	0.4	–
C/C=C(/C)C(=O)O[C@H]1C(C)=C2[C@H]([C@@H]1OC(=O)CCCCCCC)[C@@](C)(OC(C)=O)C[C@H](OC(=O)CCCCCC(=O)Nc1ccc(C)c(N)c1)[C@@]1(O)[C@H]2O[C@H](O)[C@@]1(C)O	0.22	–
C/C=C(/C)C(=O)O[C@H]1C(C)=C2[C@H]([C@@H]1OC(=O)CCCCC)[C@@](C)(OC(C)=O)C[C@H](OC(=O)CCC)[C@@]1(O)[C@H]2O[C@@H](OCC)[C@@]1(C)O	0.52	–
C/C=C(/C)C(=O)O[C@H]1C(C)=C2[C@H]([C@@H]1OC(=O)CCCCCCC)[C@@](C)(OC(C)=O)C[C@H](OC(=O)CCCCCCCCCCN)[C@@]1(O)[C@H]2O[C@H](O)[C@@]1(C)O	0.333	–
CCCCCCCC(=O)O[C@@H]1C(=O)C(C)=C2[C@H]1[C@@](C)(OC(C)=O)C[C@H](OC(=O)CCCCCCCCCCCNC(=O)CCC(N)C(=O)O)[C@@]1(O)[C@H]2OC(=O)[C@@]1(C)O (stereo not given in full)	–	RIC50 [2]: 0.83; RIC50 [3]: 5; pIC50 [4]: 8.92
C/C=C(/C)C(=O)O[C@H]1C(C)=C2[C@H]([C@@H]1OC(=O)CCCCCCC)[C@@](C)(OC(C)=O)C[C@H](OC(=O)CCCCCN)[C@@]1(O)[C@H]2O[C@H](O)[C@@]1(C)O	0.01	–
CCCCCCCC(=O)O[C@@H]1C(=O)C(C)=C2[C@H]1[C@@](C)(OC(C)=O)C[C@H](OC(=O)CCCC(=O)O)[C@@]1(O)[C@H]2OC(=O)[C@@]1(C)O	–	RIC50 [2]: 0.02; RIC50 [3]: 0.31; pIC50 [4]: 7.70
C/C=C(/C)C(=O)O[C@H]1C(C)=C2[C@H]([C@@H]1OC(=O)CCCCCCC)[C@@](C)(OC(C)=O)C[C@H](OC(=O)/C=C/c1ccc(NC(=O)OC(C)(C)C)cc1)[C@@]1(O)[C@H]2O[C@H](O)[C@@]1(C)O	0.54	–
C/C=C(/C)C(=O)O[C@H]1C(C)=C2[C@H]([C@@H]1OC(=O)CCCCCCC)[C@@](C)(OC(C)=O)C[C@H](OC(=O)CCC(=O)Nc1ccc(C)c(N)c1)[C@@]1(O)[C@H]2O[C@H](O)[C@@]1(C)O	0.003	–
C/C=C(/C)C(=O)O[C@H]1C(C)=C2[C@H]([C@@H]1OC(=O)CCCCCCC)[C@@](C)(OC(C)=O)C[C@@H](OC(=O)CCC)[C@@]1(O)[C@H]2OC(=O)[C@@]1(C)O	0.0003	–
C/C=C(/C)C(=O)O[C@H]1C(C)=C2[C@H]([C@@H]1OC(=O)CCCCCCC)[C@@](C)(OC(C)=O)C[C@H](OC(=O)CCC)[C@@]1(O)[C@H]2OC(=O)[C@@]1(C)O (stereo in doubt; form 2)	0.67	–
C/C=C(/C)C(=O)O[C@H]1C(C)=C2[C@H]([C@@H]1OC(=O)CCCCCCC)[C@@](C)(OC(C)=O)C[C@H](OC(=O)CCCCCCCN)[C@@]1(O)[C@H]2O[C@H](O)[C@@]1(C)O	0.059	–
CCCCCCCC(=O)O[C@@H]1C(=O)C(C)=C2[C@H]1[C@@](C)(OC(C)=O)C[C@H](OC(=O)CCC(=O)Nc1ccc(C)c(N)c1)[C@@]1(O)[C@H]2OC(=O)[C@@]1(C)O	–	RIC50 [2]: 0.004; RIC50 [3]: 0.0006; pIC50 [4]: 5.04
C/C=C(/C)C(=O)O[C@H]1C(C)=C2[C@H]([C@@H]1OC(=O)CCCCC)[C@@](C)(OC(C)=O)C[C@H](OC(=O)CCC)[C@@]1(O)[C@H]2O[C@H](OCC)[C@@]1(C)O	0.85	–
C/C=C(/C)C(=O)O[C@H]1C(C)=C2[C@H]([C@@H]1OC(=O)CCCCCCC)[C@@](C)(OC(C)=O)C[C@H](OC(=O)CCCCCCCCCCCN)[C@@]1(O)[C@H]2O[C@H](O)[C@@]1(C)O	0.384	–
C/C=C(/C)C(=O)O[C@H]1C(C)=C2[C@H]([C@@H]1OC(=O)CCCCCCC)[C@@](C)(OC(C)=O)C[C@H](OC(=O)CCCCCCN)[C@@]1(O)[C@H]2O[C@H](O)[C@@]1(C)O	0.011	–
CCCCCCCCO[C@@H]1C(C)=C2[C@H]([C@@H]1OC(=O)CCCCCCC)[C@@](C)(OC(C)=O)C[C@H](OC(=O)CCC)[C@@]1(O)[C@H]2OC(=O)[C@@]1(C)O	0.002	–
C/C=C(/C)C(=O)O[C@H]1C(C)=C2[C@H]([C@@H]1OC(=O)CCCCCCC)[C@@](C)(OC(C)=O)C[C@H](OC(=O)CCc1ccc(N)cc1)[C@@]1(O)[C@H]2O[C@H](O)[C@@]1(C)O	0.68	–

SMILES	RIC50 [1]	further results
C/C=C(/C)C(=O)O[C@H]1C(C)=C2[C@H]([C@@H]1OC(=O)CCCCCCC)[C@@](C)(OC(C)=O)C[C@H](O)[C@@]1(O)[C@H]2O[C@H](O)[C@@]1(C)O	0.19	–
C/C=C(/C)C(=O)O[C@H]1C(C)=C2[C@H]([C@@H]1OC(=O)CCCCCCC)[C@@](C)(OC(C)=O)C[C@H](OC(=O)CCCc1ccc(N)cc1)[C@@]1(O)[C@H]2O[C@H](O)[C@@]1(C)O	0.6	–
C/C=C(\C)C(=O)O[C@H]1C(C)=C2[C@H]([C@@H]1OC(=O)CCCCCCC)[C@@](C)(OC(C)=O)C[C@H](OC(=O)CCC)[C@@]1(O)[C@H]2OC(=O)[C@@]1(C)OC(C)=O	0.4	–
C/C=C(/C)C(=O)O[C@H]1C(C)=C2[C@H]([C@@H]1OC(=O)CCCCCCC)[C@@](C)(OC(C)=O)C[C@H](OC(=O)c1ccc(N)cc1)[C@@]1(O)[C@H]2O[C@H](O)[C@@]1(C)O	0.59	–
C/C=C(/C)C(=O)O[C@H]1C(C)=C2[C@H]([C@@H]1OC(=O)CCCCCCC)[C@@](C)(O)C[C@H](OC(=O)CCCCCCC)[C@@]1(O)[C@H]2OC(O)[C@@]1(C)O (stereo not given in full)	0.08	–
C/C=C(/C)C(=O)O[C@H]1C(C)=C2[C@H]([C@@H]1OC(=O)CCCCC)[C@@](C)(OC(C)=O)C[C@H](OC(=O)CCC)[C@@]1(O)[C@H]2OC(=O)[C@@]1(C)O	0.98	–
C/C=C(/C)C(=O)O[C@H]1C(C)=C2[C@H]([C@@H]1OC(=O)CCCCC)[C@@](C)(OC(C)=O)C[C@H](OC(=O)CCC)[C@@]1(O)[C@H]2O[C@H]2O[C@@H](OCC)O[C@]21C	0.02	–
CCCCCCCC(=O)O[C@@H]1C(=O)C(C)=C2[C@H]1[C@@](C)(OC(C)=O)C[C@H](OC(=O)CCCCCCCCCCC(=O)O)[C@@]1(O)[C@H]2OC(=O)[C@@]1(C)O	–	RIC50 [2]: 0.25; RIC50 [3]: 2.08; pIC50 [4]: 8.68
C/C=C(\C)C(=O)O[C@H]1C(C)=C2[C@H]([C@@H]1OC(=O)CCCCCCC)[C@@](C)(O)C[C@H](OC(=O)CCC)[C@@]1(O)[C@H]2OC(=O)[C@@]1(C)O	0.02	–
C/C=C(\C)C(=O)O[C@H]1C(C)=C2[C@H]([C@@H]1OC(=O)CCCCCCC)[C@@](C)(OC(C)=O)C[C@H](OC(=O)CCC)[C@@]1(OC(C)=O)[C@H]2OC(=O)[C@@]1(C)O	0.36	–
C/C=C(/C)C(=O)O[C@H]1C(C)=C2[C@H]([C@@H]1OC(=O)CCCCCCC)[C@@](C)(OC(C)=O)C[C@H](OC(=O)CCC)[C@@]1(O)[C@H]2O[C@H]2O[C@]21C	0.186	–
C/C=C(/C)C(=O)O[C@H]1C(C)=C2[C@H]([C@@H]1OC(=O)CCCCC)[C@@](C)(OC(C)=O)C[C@H](OC(=O)CCC)[C@@]1(O)[C@H]2O[C@H]2OCO[C@]21C	0.06	–
C/C=C(\C)C(=O)O[C@H]1C(C)=C2[C@H]([C@@H]1OC(=O)CCCCCCC)[C@@](C)(OC(C)=O)C[C@H](OC(=O)CCC)[C@@]1(OC(C)=O)[C@H]2OC(=O)[C@@]1(C)OC(C)=O	0.07	–
CCCCCCCC(=O)O[C@@H]1C(=O)C(C)=C2[C@H]1[C@@](C)(OC(C)=O)C[C@H](OC(=O)CCC)[C@@]1(O)[C@H]2OC(=O)[C@@]1(C)O	0.015	–
CCCCCCCC(=O)O[C@H]1[C@H]2C(=C(C)[C@@H]1OC(=O)CCCCCCC)[C@@H]1OC(=O)[C@@](C)(O)[C@@]1(O)[C@@H](OC(=O)CCC)C[C@]2(C)OC(C)=O	0.09	–
C/C=C(/C)C(=O)O[C@H]1C(C)=C2[C@H]([C@@H]1OC(=O)CCCCCCC)[C@@](C)(OC(C)=O)C[C@H](OC(=O)CCC)[C@@]1(O)[C@H]2OC(=O)[C@@]1(C)O (stereo in doubt; form 1)	1	–
C/C=C(/C)C(=O)O[C@H]1C(C)=C2[C@H]([C@@H]1OC(=O)CCCCCCC)[C@@](C)(OC(C)=O)C[C@H](OC(=O)CCCCCCCCCCCNC(=O)[C@H](C)N)[C@@]1(O)[C@H]2O[C@H](O)[C@@]1(C)O	0.833	–
C/C=C(/C)C(=O)O[C@H]1C(C)=C2[C@H]([C@@H]1OC(=O)CCCCCCC)[C@@](C)(OC(C)=O)C[C@H](OC(=O)CCc1ccc(NC(=O)OC(C)(C)C)cc1)[C@@]1(O)[C@H]2O[C@H](O)[C@@]1(C)O	0.52	–
C/C=C(/C)C(=O)O[C@H]1C(C)=C2[C@H]([C@@H]1OC(=O)CCCCC)[C@@](C)(O)C[C@H](OC(=O)CCC)[C@@]1(O)[C@H]2O[C@H]2OC(C)(C)O[C@]21C	0.002	–
C/C=C(/C)C(=O)O[C@H]1C(C)=C2[C@H]([C@@H]1OC(=O)CCCCCCC)[C@@](C)(OC(C)=O)C[C@H](OC(=O)CCCCCCCCCCCNC(=O)[C@@H](N)CC(C)C)[C@@]1(O)[C@H]2O[C@H](O)[C@@]1(C)O	0.294	–
C/C=C(/C)C(=O)O[C@H]1C(C)=C2[C@H]([C@@H]1OC(=O)CCCCCCC)[C@@](C)(OC(C)=O)C[C@H](OC(=O)CCCCCNC(=O)[C@@H](N)CC(C)C)[C@@]1(O)[C@H]2O[C@H](O)[C@@]1(C)O	0.004	–
